# Laboratory results from ChEMBL document CHEMBL3352113, “Cytoprotective pyridinol antioxidants as potential therapeutic agents for neurodegenerative and mitochondrial diseases” (Bioorg Med Chem, 2014).
# The source made the active and inactive calls. The calls are words filed in the database; no cut-off is given here.
# Tested on: Lymphocyte
# Experiment: Inhibition of oxidative stress-induced mitochondrial membrane depolarization in diethyl maleate-treated human lymphocytes obtained from FRDA patient assessed as cells with intact mitochondrial membrane potential at 250 nM pretreated for 16 hrs using TMRM by FACS analysis (reference value: 95%)
# Assay type: functional
# Set-up: scale not given: the % may be the effect or the level left
# Conditions: not given
row,SMILES,Activity
1,CCCCCCCCCCCCCCCCc1nc(N(C)C)c(C)c(C)c1O,84%
2,CCCCCCCCCCc1c(C)c(N(C)C)nc(C)c1O,78%

# Tested on: Lymphocyte
# Experiment: Inhibition of oxidative stress-induced mitochondrial membrane depolarization in diethyl maleate-treated human lymphocytes obtained from FRDA patient assessed as cells with intact mitochondrial membrane potential at 100 nM pretreated for 16 hrs using TMRM by FACS analysis (reference value: 95%)
# Assay type: functional
# Set-up: scale not given: the % may be the effect or the level left
# Conditions: not given
row,SMILES,Activity
1,CCCCCCCCCCCCCCCCc1nc(N(C)C)c(C)c(C)c1O,67%
2,CCCCCCCCCCc1c(C)c(N(C)C)nc(C)c1O,60%

# Tested on: Lymphocyte
# Experiment: Inhibition of oxidative stress-induced mitochondrial membrane depolarization in diethyl maleate-treated human lymphocytes obtained from FRDA patient assessed as cells with intact mitochondrial membrane potential at 500 nM pretreated for 16 hrs using TMRM by FACS analysis (reference value: 95%)
# Assay type: functional
# Set-up: scale not given: the % may be the effect or the level left
# Conditions: not given
row,SMILES,Activity
1,CCCCCCCCCCCCCCCCc1nc(N(C)C)c(C)c(C)c1O,92%
2,CCCCCCCCCCc1c(C)c(N(C)C)nc(C)c1O,89%

# Organism: Bos taurus
# Experiment: Inhibition of bovine heart mitochondrial NADH oxidase complex I/III/IV assessed as remaining activity at 1 uM by spectrophotometry relative to untreated control
# Conditions: not given
row,SMILES,Activity
1,CCCCCCCCCCCCCCCCc1nc(N(C)C)c(C)c(C)c1O,98%
2,CCCCCCCCCCc1c(C)c(N(C)C)nc(C)c1O,49%

# Tested on: Lymphocyte
# Experiment: Cytoprotective activity in human lymphocytes obtained from Leigh's syndrome patient assessed as viable cells after 16 hrs by trypan blue exclusion assay
# Assay type: functional, cell-based
# Conditions: not given
# Outline: (§1)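 Lymphocytes from FRDA or Leigh's syndrome patients, grown in RPMI-1640 with 15% fetal calf serum and 2 mM glutamine, kept in log phase. Test agents at 0.1, 0.5 and 2.5 µM; diethyl maleate (DEM) added to deplete glutathione and induce oxidative stress. Viability expressed relative to untreated cells (100%). Values are mean ± SD/SEM as tabulated.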
row,SMILES,Activity
1,CCCCCCCCCCCCCCCCc1nc(N(C)C)c(C)c(C)c1O,Dose-dependent effect
2,CCCCCCCCCCc1c(C)c(N(C)C)nc(C)c1O,Dose-dependent effect

# Tested on: Lymphocyte
# Experiment: Cytoprotective activity in human lymphocytes obtained from Leigh's syndrome patient assessed as viable cells at 0.1 uM after 16 hrs by trypan blue exclusion assay
# Assay type: functional
# Conditions: read-out: Activity
# Outline: as §1
row,SMILES,viability at 0.1 µM
1,CCCCCCCCCCCCCCCCc1nc(N(C)C)c(C)c(C)c1O,29%
2,CCCCCCCCCCc1c(C)c(N(C)C)nc(C)c1O,19%

# Tested on: Lymphocyte
# Experiment: Inhibition of ROS generation in diethyl maleate-treated human lymphocytes obtained from FRDA patient compound pretreated for 16 hrs using DCFH-DA by FACS analysis
# Assay type: functional, cell-based
# Conditions: not given
# Outline: (§2)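 FRDA lymphocytes pretreated with compounds at 100, 250 and 500 nM for 16 h, then given DEM for 80 min to raise ROS. Stained with DCFH-DA for 15 min, then DCF fluorescence read by flow cytometry. Reported as % ROS scavenging; mean ± SEM of three experiments run in duplicate.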
row,SMILES,inhibition
1,CCCCCCCCCCCCCCCCc1nc(N(C)C)c(C)c(C)c1O,Dose-dependent effect

# Tested on: Lymphocyte
# Experiment: Cytoprotective activity in human lymphocytes obtained from Leigh's syndrome patient assessed as viable cells at 0.5 uM after 16 hrs by trypan blue exclusion assay
# Assay type: functional
# Conditions: read-out: Activity
# Outline: as §1
row,SMILES,viability at 0.5 µM
1,CCCCCCCCCCCCCCCCc1nc(N(C)C)c(C)c(C)c1O,78%
2,CCCCCCCCCCc1c(C)c(N(C)C)nc(C)c1O,87%

# Tested on: Lymphocyte
# Experiment: Cytoprotective activity in human lymphocytes obtained from FRDA patient assessed as viable cells at 0.1 uM after 16 hrs by trypan blue exclusion assay
# Assay type: functional
# Conditions: read-out: Activity
# Outline: as §1
row,SMILES,viability at 0.1 µM
1,CCCCCCCCCCCCCCCCc1nc(N(C)C)c(C)c(C)c1O,80%
2,CCCCCCCCCCc1c(C)c(N(C)C)nc(C)c1O,34%

# Tested on: Lymphocyte
# Experiment: Increase in ATP production in CoQ10-deficient lymphocytes (unknown origin) assessed as cellular ATP level at 10 uM after 48 hrs using luciferin-luciferase reaction by bioluminescence assay relative to control
# Assay type: functional
# Conditions: not given
# Outline: (§3)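 CoQ10-deficient lymphocyte line GM17932 grown in glucose-free RPMI 1640 with 25 mM galactose, 2 mM glutamine and 10% dialyzed FBS, forcing oxidative phosphorylation. Incubated with compounds at 5, 10 or 25 µM for 48 h. Total intracellular ATP measured by luciferin–luciferase reaction, expressed as % of untreated control.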
row,SMILES,Activity
1,CCCCCCCCCCCCCCCCc1nc(N(C)C)c(C)c(C)c1O,79%
2,CCCCCCCCCCc1c(C)c(N(C)C)nc(C)c1O,40%

# Tested on: not listed separately
# Experiment: Drug metabolism in bovine liver microsomes at 25 uM after 30 mins by reverse phase HPLC analysis
# Assay type: ADME, Bos taurus
# Conditions: cattle, read-out: Drug metabolism
# Outline: (§4)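 Compounds incubated 30 min with activated bovine liver microsomes. Remaining parent compound quantified by reversed-phase HPLC and expressed as % recovered; mean ± SD.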
row,SMILES,"metabolised at 0.5 h, 25 µM"
1,CCCCCCCCCCCCCCCCc1nc(N(C)C)c(C)c(C)c1O,20%

# Tested on: Lymphocyte
# Experiment: Inhibition of oxidative stress-induced mitochondrial membrane depolarization in diethyl maleate-treated human lymphocytes obtained from FRDA patient assessed as cells with intact mitochondrial membrane potential pretreated for 16 hrs using TMRM by FACS analysis
# Assay type: functional, cell-based
# Conditions: not given
row,SMILES,inhibition
1,CCCCCCCCCCCCCCCCc1nc(N(C)C)c(C)c(C)c1O,Dose-dependent effect
2,CCCCCCCCCCc1c(C)c(N(C)C)nc(C)c1O,Dose-dependent effect

# Tested on: Lymphocyte
# Experiment: Cytoprotective activity in human lymphocytes obtained from FRDA patient assessed as viable cells after 16 hrs by trypan blue exclusion assay
# Assay type: functional, cell-based
# Conditions: not given
# Outline: as §1
row,SMILES,Activity
1,CCCCCCCCCCCCCCCCc1nc(N(C)C)c(C)c(C)c1O,Dose-dependent effect
2,CCCCCCCCCCc1c(C)c(N(C)C)nc(C)c1O,Dose-dependent effect

# Organism: Bos taurus
# Experiment: Inhibition of bovine heart mitochondrial NADH oxidase complex I/III/IV assessed as remaining activity at 5 uM by spectrophotometry relative to untreated control
# Conditions: not given
row,SMILES,Activity
1,CCCCCCCCCCCCCCCCc1nc(N(C)C)c(C)c(C)c1O,95%
2,CCCCCCCCCCc1c(C)c(N(C)C)nc(C)c1O,35%

# Tested on: Lymphocyte
# Experiment: Inhibition of lipid peroxidation in diethyl maleate-treated human lymphocytes obtained from FRDA patient at 100 to 250 nM after 16 hrs using C11-BODIPY581/591 by FACS analysis
# Assay type: functional, cell-based
# Conditions: not given
# Outline: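 FRDA lymphocytes depleted of glutathione with DEM, probed with C11-BODIPY581/591. Green (oxidized) fluorescence read by flow cytometry at 490/510 nm. Median mean fluorescence taken relative to untreated control and converted to % lipid peroxidation scavenging; mean ± SEM, n = 3.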
row,SMILES,inhibition
1,CCCCCCCCCCCCCCCCc1nc(N(C)C)c(C)c(C)c1O,Active
2,CCCCCCCCCCc1c(C)c(N(C)C)nc(C)c1O,Active

# Tested on: Lymphocyte
# Experiment: Cytoprotective activity in human lymphocytes obtained from Leigh's syndrome patient assessed as viable cells at 2.5 uM after 16 hrs by trypan blue exclusion assay
# Assay type: functional
# Conditions: read-out: Activity
# Outline: as §1
row,SMILES,viability at 2.5 µM
1,CCCCCCCCCCCCCCCCc1nc(N(C)C)c(C)c(C)c1O,83%
2,CCCCCCCCCCc1c(C)c(N(C)C)nc(C)c1O,86%

# Tested on: Lymphocyte
# Experiment: Increase in ATP production in CoQ10-deficient lymphocytes (unknown origin) assessed as cellular ATP level at 5 uM after 48 hrs using luciferin-luciferase reaction by bioluminescence assay relative to control
# Assay type: functional
# Conditions: not given
# Outline: as §3
row,SMILES,Activity
1,CCCCCCCCCCCCCCCCc1nc(N(C)C)c(C)c(C)c1O,100%
2,CCCCCCCCCCc1c(C)c(N(C)C)nc(C)c1O,87%

# Tested on: Lymphocyte
# Experiment: Inhibition of ROS generation in diethyl maleate-treated human lymphocytes obtained from FRDA patient compound pretreated at 100 to 500 nM for 16 hrs using DCFH-DA by FACS analysis
# Assay type: functional, cell-based
# Conditions: not given
# Outline: as §2
row,SMILES,inhibition
1,CCCCCCCCCCCCCCCCc1nc(N(C)C)c(C)c(C)c1O,Active
2,CCCCCCCCCCc1c(C)c(N(C)C)nc(C)c1O,Active

# Organism: Bos taurus
# Experiment: Inhibition of bovine heart mitochondrial NADH oxidase complex I/III/IV assessed as remaining activity at 10 uM by spectrophotometry relative to untreated control
# Conditions: not given
row,SMILES,Activity
1,CCCCCCCCCCCCCCCCc1nc(N(C)C)c(C)c(C)c1O,92%
2,CCCCCCCCCCc1c(C)c(N(C)C)nc(C)c1O,8%

# Tested on: Lymphocyte
# Experiment: Cytoprotective activity in human lymphocytes obtained from FRDA patient assessed as viable cells at 0.5 uM after 16 hrs by trypan blue exclusion assay
# Assay type: functional
# Conditions: read-out: Activity
# Outline: as §1
row,SMILES,viability at 0.5 µM
1,CCCCCCCCCCCCCCCCc1nc(N(C)C)c(C)c(C)c1O,91%
2,CCCCCCCCCCc1c(C)c(N(C)C)nc(C)c1O,84%

# Tested on: Lymphocyte
# Experiment: Increase in ATP production in CoQ10-deficient lymphocytes (unknown origin) assessed as cellular ATP level at 25 uM after 48 hrs using luciferin-luciferase reaction by bioluminescence assay relative to control
# Assay type: functional
# Conditions: not given
# Outline: as §3
row,SMILES,Activity
1,CCCCCCCCCCCCCCCCc1nc(N(C)C)c(C)c(C)c1O,41%
2,CCCCCCCCCCc1c(C)c(N(C)C)nc(C)c1O,2%

# Organism: Bos taurus
# Experiment: Inhibition of bovine heart mitochondrial NADH oxidase complex I/III/IV assessed as remaining activity by spectrophotometry relative to untreated control
# Conditions: not given
row,SMILES,inhibition
1,CCCCCCCCCCCCCCCCc1nc(N(C)C)c(C)c(C)c1O,Dose-dependent effect
2,CCCCCCCCCCc1c(C)c(N(C)C)nc(C)c1O,Dose-dependent effect

# Tested on: not listed separately
# Experiment: Metabolic stability in bovine liver microsomes at 25 uM after 30 mins by reverse phase HPLC analysis
# Assay type: ADME, Bos taurus
# Conditions: cattle, read-out: Stability
# Outline: as §4
row,SMILES,"remaining at 0.5 h, 25 µM"
1,CCCCCCCCCCCCCCCCc1nc(N(C)C)c(C)c(C)c1O,70%
2,CCCCCCCCCCc1c(C)c(N(C)C)nc(C)c1O,70%

# Tested on: Lymphocyte
# Experiment: Cytoprotective activity in human lymphocytes obtained from FRDA patient assessed as viable cells at 2.5 uM after 16 hrs by trypan blue exclusion assay
# Assay type: functional
# Conditions: read-out: Activity
# Outline: as §1
row,SMILES,viability at 2.5 µM
1,CCCCCCCCCCCCCCCCc1nc(N(C)C)c(C)c(C)c1O,92%
2,CCCCCCCCCCc1c(C)c(N(C)C)nc(C)c1O,86%
